# Test system: U2OS
# Assay: Multiplex assay against U2OS
# Format: toxicity, cell-based
# Conditions: human
# How it was run: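 At seeding, live cells were stained with Hoechst33342, BioTracker Green Microtubule Cytoskeleton Dye, MitoTracker Red and Annexin V Alexa Fluor 680. After compound addition they were imaged on a CQ1 microscope at 37°C and 5% CO2, and CellPathfinder machine-learning gating sorted them into Hoechst high-intensity objects or normal cells, with normal cells further split into healthy, pyknosed or fragmented nuclei and pyknosed cells into mitotic or apoptotic. Tubulin, mitochondrial-mass and membrane-permeability phenotypes are given as per cents of cells with healthy nuclei.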
# [1] = 12 h, 1 µM, compound concentration 1 uM, replicate 1
# [2] = 12 h, 1 µM, compound concentration 1 uM, replicate 2
# [3] = 12 h, 10 µM, compound concentration 10 uM, replicate 1
# [4] = 12 h, 10 µM, compound concentration 10 uM, replicate 2
# [5] = 24 h, 1 µM, compound concentration 1 uM, replicate 1
# [6] = 24 h, 1 µM, compound concentration 1 uM, replicate 2
# [7] = 24 h, 10 µM, compound concentration 10 uM, replicate 1
# [8] = 24 h, 10 µM, compound concentration 10 uM, replicate 2
# [9] = 48 h, 1 µM, compound concentration 1 uM, replicate 1
# [10] = 48 h, 1 µM, compound concentration 1 uM, replicate 2
# [11] = 48 h, 10 µM, compound concentration 10 uM, replicate 1
# [12] = 48 h, 10 µM, compound concentration 10 uM, replicate 2
compound,measurement,setting,value
O=C1NC(=O)C(c2cnc3ccccn23)=C1c1cn2c3c(cc(F)cc13)CN(C(=O)N1CCCCC1)CC2 [LY-2090314],Population Apoptotic (%),[1],37%
same,Population Fragmented Nuclei (%),[1],8%
same,Population Healthy Nuclei (%),[1],74%
same,Population Hoechst High Intensity Objects (%),[1],8%
same,Population Membrane Permeable-Phenotype (%),[1],5%
same,Population Mitochondria Different-Phenotype (%),[1],31%
same,Population Mitotic Cells (%),[1],62%
same,Population Normal (%),[1],91%
same,Population Pyknosed Nuclei (%),[1],17%
same,Population Tubulin-Different-Phenotype (%),[1],38%
same,Total Cell Count,[1],121
same,Population Apoptotic (%),[2],80%
same,Population Fragmented Nuclei (%),[2],3%
same,Population Healthy Nuclei (%),[2],87%
same,Population Hoechst High Intensity Objects (%),[2],12%
same,Population Membrane Permeable-Phenotype (%),[2],6%
same,Population Mitochondria Different-Phenotype (%),[2],16%
same,Population Mitotic Cells (%),[2],20%
same,Population Normal (%),[2],87%
same,Population Pyknosed Nuclei (%),[2],9%
same,Population Tubulin-Different-Phenotype (%),[2],22%
same,Total Cell Count,[2],85
same,Population Apoptotic (%),[3],60%
same,Population Fragmented Nuclei (%),[3],13%
same,Population Healthy Nuclei (%),[3],73%
same,Population Hoechst High Intensity Objects (%),[3],18%
same,Population Membrane Permeable-Phenotype (%),[3],44%
same,Population Mitochondria Different-Phenotype (%),[3],95%
same,Population Mitotic Cells (%),[3],40%
same,Population Normal (%),[3],81%
same,Population Pyknosed Nuclei (%),[3],13%
same,Population Tubulin-Different-Phenotype (%),[3],99%
same,Total Cell Count,[3],153
same,Population Apoptotic (%),[4],100%
same,Population Fragmented Nuclei (%),[4],9%
same,Population Healthy Nuclei (%),[4],74%
same,Population Hoechst High Intensity Objects (%),[4],10%
same,Population Membrane Permeable-Phenotype (%),[4],40%
same,Population Mitochondria Different-Phenotype (%),[4],96%
same,Population Mitotic Cells (%),[4],0%
same,Population Normal (%),[4],89%
same,Population Pyknosed Nuclei (%),[4],16%
same,Population Tubulin-Different-Phenotype (%),[4],96%
same,Total Cell Count,[4],63
same,Population Apoptotic (%),[5],36%
same,Population Fragmented Nuclei (%),[5],13%
same,Population Healthy Nuclei (%),[5],64%
same,Population Hoechst High Intensity Objects (%),[5],3%
same,Population Membrane Permeable-Phenotype (%),[5],3%
same,Population Mitochondria Different-Phenotype (%),[5],21%
same,Population Mitotic Cells (%),[5],63%
same,Population Normal (%),[5],96%
same,Population Pyknosed Nuclei (%),[5],21%
same,Population Tubulin-Different-Phenotype (%),[5],25%
same,Total Cell Count,[5],124
same,Population Apoptotic (%),[6],80%
same,Population Fragmented Nuclei (%),[6],4%
same,Population Healthy Nuclei (%),[6],87%
same,Population Hoechst High Intensity Objects (%),[6],13%
same,Population Membrane Permeable-Phenotype (%),[6],7%
same,Population Mitochondria Different-Phenotype (%),[6],22%
same,Population Mitotic Cells (%),[6],20%
same,Population Normal (%),[6],86%
same,Population Pyknosed Nuclei (%),[6],8%
same,Population Tubulin-Different-Phenotype (%),[6],18%
same,Total Cell Count,[6],82
same,Population Apoptotic (%),[7],71%
same,Population Fragmented Nuclei (%),[7],20%
same,Population Healthy Nuclei (%),[7],59%
same,Population Hoechst High Intensity Objects (%),[7],18%
same,Population Membrane Permeable-Phenotype (%),[7],62%
same,Population Mitochondria Different-Phenotype (%),[7],98%
same,Population Mitotic Cells (%),[7],28%
same,Population Normal (%),[7],81%
same,Population Pyknosed Nuclei (%),[7],19%
same,Population Tubulin-Different-Phenotype (%),[7],100%
same,Total Cell Count,[7],171
same,Population Apoptotic (%),[8],81%
same,Population Fragmented Nuclei (%),[8],11%
same,Population Healthy Nuclei (%),[8],64%
same,Population Hoechst High Intensity Objects (%),[8],4%
same,Population Membrane Permeable-Phenotype (%),[8],37%
same,Population Mitochondria Different-Phenotype (%),[8],96%
same,Population Mitotic Cells (%),[8],18%
same,Population Normal (%),[8],95%
same,Population Pyknosed Nuclei (%),[8],24%
same,Population Tubulin-Different-Phenotype (%),[8],96%
same,Total Cell Count,[8],72
same,Population Apoptotic (%),[9],55%
same,Population Fragmented Nuclei (%),[9],15%
same,Population Healthy Nuclei (%),[9],63%
same,Population Hoechst High Intensity Objects (%),[9],3%
same,Population Membrane Permeable-Phenotype (%),[9],7%
same,Population Mitochondria Different-Phenotype (%),[9],22%
same,Population Mitotic Cells (%),[9],44%
same,Population Normal (%),[9],96%
same,Population Pyknosed Nuclei (%),[9],21%
same,Population Tubulin-Different-Phenotype (%),[9],12%
same,Total Cell Count,[9],117
same,Population Apoptotic (%),[10],72%
same,Population Fragmented Nuclei (%),[10],8%
same,Population Healthy Nuclei (%),[10],79%
same,Population Hoechst High Intensity Objects (%),[10],7%
same,Population Membrane Permeable-Phenotype (%),[10],11%
same,Population Mitochondria Different-Phenotype (%),[10],17%
same,Population Mitotic Cells (%),[10],27%
same,Population Normal (%),[10],92%
same,Population Pyknosed Nuclei (%),[10],12%
same,Population Tubulin-Different-Phenotype (%),[10],19%
same,Total Cell Count,[10],82
same,Population Apoptotic (%),[11],95%
same,Population Fragmented Nuclei (%),[11],33%
same,Population Healthy Nuclei (%),[11],39%
same,Population Hoechst High Intensity Objects (%),[11],20%
same,Population Membrane Permeable-Phenotype (%),[11],68%
same,Population Mitochondria Different-Phenotype (%),[11],93%
same,Population Mitotic Cells (%),[11],5%
same,Population Normal (%),[11],79%
same,Population Pyknosed Nuclei (%),[11],26%
same,Population Tubulin-Different-Phenotype (%),[11],100%
same,Total Cell Count,[11],221
same,Population Apoptotic (%),[12],83%
same,Population Fragmented Nuclei (%),[12],12%
same,Population Healthy Nuclei (%),[12],72%
same,Population Hoechst High Intensity Objects (%),[12],11%
same,Population Membrane Permeable-Phenotype (%),[12],48%
same,Population Mitochondria Different-Phenotype (%),[12],89%
same,Population Mitotic Cells (%),[12],16%
same,Population Normal (%),[12],88%
same,Population Pyknosed Nuclei (%),[12],15%
same,Population Tubulin-Different-Phenotype (%),[12],89%
same,Total Cell Count,[12],93
